Source: PubChem BioAssay (several laboratories)
Rows were chosen to be rich in hits. Some 2.7% of all compounds tested hit in one or more screens of this group.
Lipid droplet: hepatic lipid droplet formation modulation; AML12 mouse hepatocytes, oleate lipid droplets, BODIPY imaging; inhibition, % at 6.5 µM; 240,000 compounds, 0.4% hits; AID 1656;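 active = lipid droplet intensity inhibited by at least 50%, with more than 500 cells counted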
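Assay system: AML12 mouse liver cells | Compound: 6.5 µM single-point dosing | Schedule: Overnight exposure | Technique: Fluorescence imaging, 20x objective, two fields per well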
NTR1 ag: activates human neurotensin receptor 1 | activation, % at 20 µM | 330,000 compounds, 0.17% hits | P30989 | NTR1-U2OS beta-arrestin-GFP spot imaging, agonist mode;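 active = activation at or above 40% of the spot to cytoplasm intensity ratio, with at least 20 cells analyzed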;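 note: 0% = DMSO without peptide and 100% = 100 nM NTR1 peptide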
Target sequence (P30989 whole entry, looked up): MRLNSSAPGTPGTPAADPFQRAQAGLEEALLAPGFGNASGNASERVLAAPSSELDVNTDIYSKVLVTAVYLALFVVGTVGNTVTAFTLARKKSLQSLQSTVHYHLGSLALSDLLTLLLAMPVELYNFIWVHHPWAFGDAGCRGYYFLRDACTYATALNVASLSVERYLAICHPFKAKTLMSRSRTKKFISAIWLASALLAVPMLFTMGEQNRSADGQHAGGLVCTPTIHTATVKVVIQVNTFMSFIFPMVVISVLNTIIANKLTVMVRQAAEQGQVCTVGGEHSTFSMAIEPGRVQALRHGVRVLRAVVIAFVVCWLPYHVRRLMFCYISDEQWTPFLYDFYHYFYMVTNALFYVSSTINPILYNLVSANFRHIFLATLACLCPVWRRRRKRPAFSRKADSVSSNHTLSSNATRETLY
MC4R antag cAMP: blocks human MC4R cAMP signaling. MC4R-expressing cells, MTII-stimulated cAMP, LANCE TR-FRET. inhibition, % at 6.5 µM. 360,000 compounds, 0.48% hits. AID 540295;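 active = inhibition above its plate's cutoff, the mean of tested wells on that plate plus 3 SD, cut at about 29% in these data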;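 note: 0% = Melanotan II alone and 100% = Melanotan II plus saturating MCL0020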
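Assay system: U2OS cells stably expressing human melanocortin 4 receptor (MC4R) / Dosing: 6.5 µM / Timing: compound 30 min, challenge 1 h, detection 1 h / Measured by: Eu-cAMP/anti-cAMP TR-FRET, emission 671 nm / Replicates: singlicate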
PREPL inh: human PREPL enzyme inhibition; Q4J6C6; recombinant PREPL, fluorescence polarization activity-based probe; inhibition, % at 5.96 µM; 320,000 compounds, 0.68% hits; AID 2751; in the data active = inhibition above about 43%;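 note: 0% = enzyme with DMSO and 100% = wells lacking enzyme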
m5-HT2A agonist: activates the mouse 5-HT2A serotonin receptor; CHO-K1 mHTR2A beta-arrestin complementation, luminescence; percent of 30 µM serotonin response; activation, % at 7.6 µM; 360,000 compounds, 0.66% hits;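 active = activation above a run cutoff, the mean activation of all tested compounds plus 3 SD, cut at about 14% in these data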;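 note: 0% = plate median of compound wells and 100% = 30 µM serotonin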
MC4R barr agon: agonists of human melanocortin 4 receptor (MC4R) beta-arrestin | P32245 | U2OS MC4R beta-arrestin complementation, luminescence; percent of melanotan II response, DMSO zero | AID 540308 | activation, % at 8.9 µM | 360,000 compounds, 0.98% hits;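 active = activation above a per-plate cutoff, the mean activation of sample wells on that plate plus 3 SD, cut at about 8% in these data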
MC4R barr conf: human MC4R beta-arrestin agonism confirmation. shares compounds with MC4R barr agon. 2,400 compounds, 31% hits. activation, % at 8.9 µM. U2OS MC4R beta-arrestin recruitment, luminescence; scaled DMSO 0%, Melanotan II 100%;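 active = mean activation across replicates above the hit cutoff set in the earlier primary screen, cut at about 8% in these data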
MOR DOR agonist: counter-screen for MC4R agonists: agonists of mu-delta opioid heterodimer. shares compounds with MC4R barr agon. U2OS PathHunter beta-arrestin, beta-gal luminescence; percent of deltorphin B response, DMSO zero. activation, % at 9.2 µM. 2,400 compounds, 5.8% hits. AID 602194;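 active = mean activation across replicates exceeds the hit threshold derived in the earlier primary screen, cut at about 18% in these data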;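 note: 100% = deltorphin B at 0.9 µM final and 0% = DMSO alone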
* marks the source's active call; other numbers are inactive results; nt = no result given.

SMILES	Lipid droplet	NTR1 ag	MC4R antag cAMP	PREPL inh	m5-HT2A agonist	MC4R barr agon	MC4R barr conf	MOR DOR agonist
O=C(NC1CCCCC1)C(=O)c1c[nH]c2ccccc12	8	0	-1	1	5	-2	nt	nt
Cc1cccc(OCC(=O)Nc2ccc3c4c(cccc24)CC3)c1C	13	-1	-1	0	-7	31*	2	4
O=C(Nc1cc(S(=O)(=O)N2CCCCCC2)ccc1OCC(F)(F)F)c1cnccn1	nt	7	8	-4	2	10*	-1	3
CCOc1ccc(-n2c(SCC(=O)Nc3ccccc3CC)nc3n[nH]c(C)c3c2=N)cc1	-2	1	nt	16	nt	nt	nt	nt
CC(=O)Nc1ccc(OCCC[n+]2ccccc2)cc1	-8	-1	-1	1	-3	-2	nt	nt
Nc1c(C(=O)c2ccc(Cl)cc2)sc2c1c(=O)[nH]c(=O)n2-c1ccccc1	-3	22	16	9	-3	2	nt	nt
C=C(C)c1cccc(C(C)(C)NC(=O)N(Cc2ccccc2)Cc2ccco2)c1	16	0	1	-8	2	17*	-1	5
Cc1cc(OCC(=O)C(C)(C)C)c2c(C)c(C)c(=O)oc2c1	nt	3	-5	0	-2	15*	1	6
O=C(Nc1ccc(-c2nnc(-c3ccco3)o2)cc1)C(c1ccccc1)c1ccccc1	18	2	13	-7	-1	23*	4	7
Cc1ccc2nc(NC(=O)C3CCCN(S(=O)(=O)c4cccc5nonc45)C3)sc2c1 (stereo unspecified)	5	-2	nt	-2	nt	nt	nt	nt
O=[N+]([O-])c1cccc(-c2ccc(/C=N/NC(=S)Nc3ccccc3)o2)c1	nt	6	14	21	1	0	nt	nt
CCC(=O)N(C)C[C@H]1Oc2cc(-c3cccnc3)ccc2S(=O)(=O)N([C@H](C)CO)C[C@H]1C	nt	nt	3	nt	-1	-1	nt	nt
CC(=O)Nc1cc(-c2cccc(N)c2)cn2c(-c3ccccc3)cnc12	nt	nt	18	nt	-2	12*	2	3
CC(=O)Nc1cc(-c2cccc(C(=O)N(C)C)c2)cn2c(-c3ccc(C(C)=O)cc3)cnc12	nt	nt	21	nt	10	11*	6	1
CCOC(=O)c1sc2ccccc2c1OC(=O)c1ccc(C)cc1	2	-3	5	14	-1	14*	7	8
Cc1cc2oc(C(=O)Nc3nonc3C)c(C)c2cc1C	18	1	18	6	2	14*	-2	5
CC(OC(=O)CCC(=O)c1cccs1)C(=O)NC1CCCCC1C (stereo unspecified)	nt	-2	11	20	9	0	nt	nt
CCCCCCCCC[n+]1cccc2c3ccccc3ccc21	nt	9	-12	12	7	13*	8.4*	7
COc1ccc2c(C=O)cn(C)c2c1	-11	1	1	0	9	-2	nt	nt
CCCCCCCCNC(=O)c1cccnc1SCC(=O)Nc1ccccc1OC	-24	9	-2	-3	-5	15*	8	5
OCCN1CCN(CC(O)COCC2COc3ccccc3O2)CC1 (stereo unspecified)	-4	-1	-1	20	3	-2	nt	nt
Cc1ccc(S(=O)(=O)NCCNc2ccc(Br)c(C)c2)cc1	nt	-2	2	-56	-2	18*	4	7
O=C(CSCc1ccc(Cl)cc1)Nc1ccc(-c2nnc(-c3ccccc3)o2)cc1	6	1	-2	4	3	9.9*	2	2
O=C(NCc1cccnc1)C(=O)C1C(=O)Nc2ccccc21 (stereo unspecified)	3	1	-4	-5	5	3	nt	nt
O=C1CC(SC(=Nc2ccccc2)Nc2ccccc2)C(=O)N1c1ccc(Cl)c(Cl)c1 (stereo unspecified)	1	22	5	-5	-1	9.7*	4	5
SMILES	Lipid droplet	NTR1 ag	MC4R antag cAMP	PREPL inh	m5-HT2A agonist	MC4R barr agon	MC4R barr conf	MOR DOR agonist
Cc1cc(C)n2nc(N)c(N=Nc3ccccc3)c2n1	-17	2	-25	15	1	-2	nt	nt
Cc1cc(C(=O)Nc2sc3c(c2C#N)CCCCC3)cs1	2	13	9	8	3	14*	-2	3
Cc1ccc(NC(=O)CSc2nc(-c3ccco3)cc(C(F)(F)F)n2)cc1C	-14	0	-21	-7	0	24*	4	4
O=C(CC12CC3CC(CC(C3)C1)C2)NCC(c1ccc(F)cc1)N1CCOCC1 (stereo unspecified)	-15	0	12	0	1	1	nt	nt
Cc1ccc(S(=O)(=O)Nc2cc(=O)[nH]c(SCc3ccc(Cl)cc3)n2)cc1	-3	nt	9	-15	-7	19*	7	2
COCCCNC(=O)c1c(NC(=O)C2COc3ccccc3O2)sc2c1CCCC2 (stereo unspecified)	3	1	5	2	-1	11*	1	3
Cc1ccccc1-n1c(SCC(=O)NCC2CCCO2)nnc1-c1ccncc1 (stereo unspecified)	nt	-2	3	-2	-2	-2	nt	nt
O=C(NCCc1cnn(-c2ccccc2)c1)c1cc(COc2c(F)cccc2F)on1	19	2	8	-15	-1	1	nt	nt
CC(=O)N1C(O)CC(C)N1c1ccccc1 (stereo unspecified)	18	0	7	0	-2	-1	nt	nt
C[C@@H]1O[C@@H](OC[C@H]2O[C@@H](Oc3cc(O)c4c(=O)cc(-c5ccc(O)c(O)c5)oc4c3)[C@H](O)[C@@H](O)[C@@H]2O)[C@H](O)[C@H](O)[C@H]1O	nt	-1	-8	28	-5	-1	nt	nt
CCc1ccc(-c2nc(SCC(=O)N(C)C3CCS(=O)(=O)C3)n[nH]2)cc1 (stereo unspecified)	nt	0	8	7	2	0	nt	nt
CC(=O)Nc1cc(-c2cccc(C(=O)N(C)C)c2)cn2c(-c3ccc(F)c(Cl)c3)cnc12	nt	nt	9	nt	-6	16*	23*	2
COC(=O)c1c(NC(=O)COC(=O)c2ccc(Cl)nc2)sc(C)c1C	nt	0	6	-7	0	0	nt	nt
CCc1ccc(CCC(=O)Nc2ccc(Br)cc2)o1	0	2	1	-6	-2	3	nt	nt
Cc1cccc2sc(NC(=O)C3CCCN(S(=O)(=O)c4cccc5nonc45)C3)nc12 (stereo unspecified)	6	4	6	0	-1	9.9*	3	7
C/C=C(/C)C(=O)OC1CC(C)(C)C[C@H]2C3=CC[C@@H]4[C@@]5(C)CCC(O[C@@H]6O[C@@H](C(=O)O)[C@@H](O)C(O[C@@H]7OC[C@H](O)[C@@H](O)[C@@H]7O[C@@H]7OC(CO)C(O)[C@@H](O)[C@@H]7O)C6O[C@@H]6OC(CO)C(O)C(O)C6O)[C@@](C)(CO)[C@@H]5CC[C@]4(C)[C@]3(C)CC(O)[C@@]12CO (stereo partly specified)	nt	8	27	8	0	9.9*	8.6*	4
CCOc1ccc(S(=O)(=O)Nc2ccc(C(=O)N(CC)CC(=O)NCc3cccs3)cc2)cc1	nt	nt	6	nt	1	-1	nt	nt
